Measurements published in ChEMBL document CHEMBL1157157, “N-Aroyl-3,5-bis(benzylidene)-4-piperidones: a novel class of antimycobacterial agents” (Bioorg Med Chem, 2008).
Values after ≈ are worked out from the molar mass of the structure shown. Active and inactive are the calls of the source. The rule behind the calls is not given here.

Key:
[1] = Lipophilicity, log P of the compound; type: physicochemical; details: octanol/water
Method in brief: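 log P calculated with ACD algorithm and database statistics; not measured experimentally.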

[2] = system: Mus musculus; assay: Neurotoxicity in mouse at 100 mg/kg after 0.5 hrs; type: toxicity, organism-based; parameters: dose 100 mg/kg; details: in vivo
Method in brief: (§1)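 Mice dosed intraperitoneally at 30, 100 and 300 mg/kg; 1a and 1b given as hydrochloride salts. Observed 0.5 and 4 h after dosing. Value is number of animals showing neurological deficit over number dosed. Deaths also recorded.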

[3] = system: Mus musculus; assay: Neurotoxicity in mouse at 300 mg/kg after 0.5 hrs; type: toxicity, organism-based; parameters: dose 300 mg/kg; details: in vivo; method in brief: as §1
[4] = system: Mus musculus; assay: Neurotoxicity in mouse at 100 mg/kg after 4 hrs; type: toxicity, organism-based; parameters: dose 100 mg/kg; details: in vivo; method in brief: as §1
[5] = system: Mus musculus; assay: Neurotoxicity in mouse at 300 mg/kg after 4 hrs; type: toxicity, organism-based; parameters: dose 300 mg/kg; details: in vivo; method in brief: as §1
[6] = system: Mycobacterium tuberculosis; assay: Antimycobacterial activity against Mycobacterium tuberculosis H37Rv at 6.25 ug/ml by broth microdilution assay; type: functional
Method in brief: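 Single-concentration screen at 6.25 µg/mL against M. tuberculosis H37Rv (ATCC 27294), broth microdilution in BACTEC 12B medium. Read-out is % growth inhibition versus controls. At least 90% inhibition counted as active.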

[7] = system: Mycobacterium tuberculosis; assay: Antimycobacterial activity against Mycobacterium tuberculosis H37Rv by broth microdilution assay; type: functional
Method in brief: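 M. tuberculosis H37Rv (ATCC 27294) grown in BACTEC 12B medium, broth microdilution. MIC taken as the lowest concentration giving a 90% reduction in fluorescence relative to controls. Rifampin served as reference drug.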

[8] = system: Rattus norvegicus; assay: Neurotoxicity in rat at 30 mg/kg, po after 0.5 hrs; type: toxicity, organism-based; parameters: dose 30 mg/kg, route oral; details: in vivo
Method in brief: (§2)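 Rats dosed orally at 30 or 50 mg/kg and examined for neurotoxicity 0.25, 0.5, 1, 2 and 4 h after dosing. Four animals per group, with three rats at one 0.5 h time point.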

[9] = system: Rattus norvegicus; assay: Neurotoxicity in rat at 30 mg/kg, po after 4 hrs; type: toxicity, organism-based; parameters: dose 30 mg/kg, route oral; details: in vivo; method in brief: as §2
[10] = system: Mycobacterium tuberculosis; assay: Antimycobacterial activity against Mycobacterium tuberculosis H37Rv at 12.5 ug/ml by broth microdilution assay; type: functional
Method in brief: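 Primary screen against M. tuberculosis H37Rv (ATCC 27294) at a single concentration of 12.5 µg/mL in BACTEC 12B medium by broth microdilution. Growth inhibition expressed as % relative to controls. Hydrochloride salt used where applicable.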

[11] = system: Rattus norvegicus; assay: Neurotoxicity in rat at 30 mg/kg, po after 2 hrs; type: toxicity, organism-based; parameters: dose 30 mg/kg, route oral; details: in vivo; method in brief: as §2
[12] = system: Rattus norvegicus; assay: Neurotoxicity in rat at 30 mg/kg, po after 0.25 hrs; type: toxicity, organism-based; parameters: dose 30 mg/kg, route oral; details: in vivo; method in brief: as §2
[13] = system: Liver; assay: Stimulation of respiration in rat liver mitochondria assessed as effect on swelling at 5 uM; type: functional
Method in brief: (§3)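 Rat liver mitochondria isolated by differential centrifugation (respiratory control ratio 5–7). Swelling of fresh mitochondria followed at 30 °C in 125 mM sucrose, 65 mM KCl, 10 mM Hepes, 5 mM potassium phosphate, 1 mM MgCl2, pH 7.2, with 5 mM succinate. Compounds tested at 5, 10 and 100 μM; DMSO solvent control.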

[14] = system: Liver; assay: Stimulation of respiration in rat liver mitochondria assessed as effect on swelling at 10 uM; type: functional; method in brief: as §3
[15] = system: Liver; assay: Stimulation of respiration in rat liver mitochondria assessed as effect on swelling at 100 uM; type: functional; method in brief: as §3

Row | SMILES | logP [1] | Activity [2] | Activity [3] | Activity [4] | Activity [5] | inhibition at 6.25 µg/mL [6] [%] | MIC [7] [µg/mL] | Activity [8] | logP ([1]; read-out: logP) | Activity [9] | inhibition at 12.5 µg/mL [10] [%] | Activity [11] | Activity [12] | Activity [13] | Activity [14] | Activity [15]
1 | Cc1ccc(/C=C2\CNC/C(=C\c3ccc(C)cc3)C2=O)cc1 | 6.6 | Non-toxic | Non-toxic | Non-toxic | Non-toxic | 0 | – | – | – | – | – | – | – | – | – | –
2 | CO[C@H]1/C=C/O[C@@]2(C)Oc3c(C)c(O)c4c(O)c(c(/C=N/N5CCN(C)CC5)c(O)c4c3C2=O)NC(=O)/C(C)=C\C=C\[C@H](C)[C@H](O)[C@@H](C)[C@@H](O)[C@@H](C)[C@H](OC(C)=O)[C@@H]1C [RIFAMPIN] | – | – | – | – | – | – | 0.07 (≈ 0.0851 µM) | – | – | – | – | – | – | – | – | –
3 | CN(C)CCOc1ccc(C(=O)N2C/C(=C\c3ccc([N+](=O)[O-])cc3)C(=O)/C(=C/c3ccc([N+](=O)[O-])cc3)C2)cc1.Cl | – | Non-toxic | – | Non-toxic | – | 27 | – | Non-toxic | 5.5 | – | – | – | – | – | – | –
4 | Cl.O=C1/C(=C/c2ccc([N+](=O)[O-])cc2)CN(C(=O)c2ccc(OCCN3CCCCC3)cc2)C/C1=C\c1ccc([N+](=O)[O-])cc1 | 6.6 | – | – | Non-toxic | – | 100 | 3.13 | – | – | – | – | – | – | – | – | –
5 | Cl.O=C1/C(=C/c2ccccc2)CN(C(=O)c2ccc(OCCN3CCCCC3)cc2)C/C1=C\c1ccccc1 | 7.1 | – | – | – | – | 100 | 6.25 | – | – | – | – | – | – | – | – | –
6 | CC[N+](C)(CC)CCOc1ccc(C(=O)N2C/C(=C\c3ccc(Cl)cc3)C(=O)/C(=C/c3ccc(Cl)cc3)C2)cc1.[I-] | – | Non-toxic | Non-toxic | Non-toxic | Non-toxic | 23 | – | – | 3.2 | – | – | – | – | – | – | –
7 | CC[N+](C)(CC)CCOc1ccc(C(=O)N2C/C(=C\c3ccc([N+](=O)[O-])cc3)C(=O)/C(=C/c3ccc([N+](=O)[O-])cc3)C2)cc1.[I-] | – | – | Toxic | – | Toxic | 0 | – | – | 1.8 | Non-toxic | – | – | – | – | – | –
8 | Cl.O=C1/C(=C/c2ccc(Cl)cc2)CNC/C1=C\c1ccc(Cl)cc1 | 6.8 | Non-toxic | Non-toxic | Non-toxic | Non-toxic | – | 6.25 | – | – | – | 99 | – | – | – | – | –
9 | Cl.O=C1/C(=C/c2ccc(Cl)cc2)CN(C(=O)c2ccc(OCCN3CCOCC3)cc2)C/C1=C\c1ccc(Cl)cc1 | – | Non-toxic | Non-toxic | Non-toxic | Non-toxic | 0 | – | – | 6.4 | – | – | Non-toxic | – | – | – | –
10 | Cc1ccc(/C=C2\CN(C(=O)c3ccc(OCCN4CCOCC4)cc3)C/C(=C\c3ccc(C)cc3)C2=O)cc1.Cl | – | Non-toxic | Non-toxic | Non-toxic | Non-toxic | 100 | 0.78 | – | 6.3 | – | – | – | – | – | – | –
11 | Cl.O=C1/C(=C/c2ccccc2)CN(C(=O)c2ccc(OCCN3CCOCC3)cc2)C/C1=C\c1ccccc1 | – | Non-toxic | – | Non-toxic | Non-toxic | 100 | 6.25 | – | 5.4 | – | – | – | – | – | – | –
12 | CN(C)CCOc1ccc(C(=O)N2C/C(=C\c3ccccc3)C(=O)/C(=C/c3ccccc3)C2)cc1.Cl | 5.9 | Non-toxic | Non-toxic | Non-toxic | Non-toxic | 98 | 1.56 | – | – | – | – | – | Non-toxic | inactive | inactive | inactive
13 | Cl.O=C1/C(=C/c2ccc([N+](=O)[O-])cc2)CN(C(=O)c2ccc(OCCN3CCOCC3)cc2)C/C1=C\c1ccc([N+](=O)[O-])cc1 | – | Non-toxic | – | Non-toxic | Non-toxic | 100 | 6.25 | – | 5 | – | – | – | – | – | – | –
14 | Cl.O=C1/C(=C/c2ccccc2)CNC/C1=C\c1ccccc1 | 5.7 | Non-toxic | Non-toxic | Non-toxic | Non-toxic | – | 3.13 | – | – | – | 99 | – | – | – | – | –
